Laboratory results as given in ChEMBL document CHEMBL1138684, “Determinants of retinoid X receptor transcriptional antagonism” (J Med Chem, 2004).
pIC50: −log10 of the molar value. Values belong to the compound of their own block, whether it stands above or below them.

Experiments:
[1] = target: T1, Retinoic acid receptor RXR-alpha (Homo sapiens, UniProt P19793); test: Inhibition of [3H]9-cis-retinoic acid binding to human retinoid X receptor alpha ligand-binding domain expressed in Escherichia coli
T1 sequence (P19793 whole entry): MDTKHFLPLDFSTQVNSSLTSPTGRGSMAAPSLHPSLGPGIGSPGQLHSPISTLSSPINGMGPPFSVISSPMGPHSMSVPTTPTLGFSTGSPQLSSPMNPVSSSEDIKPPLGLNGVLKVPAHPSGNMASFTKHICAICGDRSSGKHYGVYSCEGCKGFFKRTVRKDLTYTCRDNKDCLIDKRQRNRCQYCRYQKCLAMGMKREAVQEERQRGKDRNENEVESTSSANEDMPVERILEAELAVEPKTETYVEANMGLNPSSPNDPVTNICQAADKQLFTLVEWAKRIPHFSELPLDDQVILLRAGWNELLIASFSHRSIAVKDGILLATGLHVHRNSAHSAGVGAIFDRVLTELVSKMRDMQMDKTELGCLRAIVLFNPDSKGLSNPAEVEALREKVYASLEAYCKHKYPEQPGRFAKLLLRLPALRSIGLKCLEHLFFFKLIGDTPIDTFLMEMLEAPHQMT

[2] = target: T2, Retinoic acid receptor beta (Homo sapiens) (UniProt P10826); test: Antagonism of retinoic acid receptor beta activity induced by retinoic acid at 10e-7 M; assay type: functional
T2 sequence (whole entry): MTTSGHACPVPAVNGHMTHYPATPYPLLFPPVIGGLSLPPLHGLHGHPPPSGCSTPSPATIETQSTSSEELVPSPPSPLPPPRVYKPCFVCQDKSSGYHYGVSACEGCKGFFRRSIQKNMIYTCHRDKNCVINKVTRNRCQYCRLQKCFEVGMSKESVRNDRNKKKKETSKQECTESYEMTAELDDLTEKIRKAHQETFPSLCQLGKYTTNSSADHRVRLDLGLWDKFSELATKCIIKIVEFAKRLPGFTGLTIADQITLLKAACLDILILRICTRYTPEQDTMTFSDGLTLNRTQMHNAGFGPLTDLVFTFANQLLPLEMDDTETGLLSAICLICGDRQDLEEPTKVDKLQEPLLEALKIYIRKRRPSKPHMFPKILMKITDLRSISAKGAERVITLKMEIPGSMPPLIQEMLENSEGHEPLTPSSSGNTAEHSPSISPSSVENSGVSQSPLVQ
Procedure, shortened: (§1)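 CV-1 cells kept in DMEM with 10% FCS and seeded 16-24 h before calcium precipitation cotransfection: RARα, β or γ vector (100 µg) with (TREpal)2-tk-CAT or CRBP-I-tk-CAT reporter (200 µg), plus β-gal vector. At 20 h, medium switched to 5% charcoal-stripped FCS. Cells got 1 × 10^-7 M trans-RA ± test agent for 24 h. CAT normalized to β-gal, as % of trans-RA alone.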

[3] = target: T2, Retinoic acid receptor beta (Homo sapiens); test: Antagonism of retinoic acid receptor beta activity induced by retinoic acid at 10e-5 M; assay type: functional; procedure, shortened: as §1
[4] = target: T3, Retinoic acid receptor RXR-alpha (Homo sapiens) (UniProt P19793); test: Antagonism of retinoid X receptor alpha activity induced by retinoic acid […] at 10e-7 M; assay type: functional
T3 sequence (whole entry): T1 sequence (P19793 whole entry)
Procedure, shortened: (§2)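 CV-1 cells in DMEM/10% FCS, cotransfected by calcium precipitation with RXRα vector (20 µg), CRBP-II-tk-CAT reporter (200 µg) and β-gal vector. At 20 h, medium changed to 5% charcoal-stripped FCS. Cells treated 24 h with 1 × 10^-7 M 9-cis-RA ± test agent. CAT activity normalized to β-gal, expressed relative to 9-cis-RA alone as 100%.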

[5] = target: T2, Retinoic acid receptor beta (Homo sapiens); test: Antagonism of retinoic acid receptor beta activity induced by retinoic acid at 10e-6 M; assay type: functional; procedure, shortened: as §1
[6] = target: T4, Retinoic acid receptor gamma (Homo sapiens) (UniProt P13631); test: Antagonism of retinoic acid receptor gamma activity induced by retinoic acid at 10e-5 M; assay type: functional; procedure, shortened: as §1
T4 sequence (whole entry): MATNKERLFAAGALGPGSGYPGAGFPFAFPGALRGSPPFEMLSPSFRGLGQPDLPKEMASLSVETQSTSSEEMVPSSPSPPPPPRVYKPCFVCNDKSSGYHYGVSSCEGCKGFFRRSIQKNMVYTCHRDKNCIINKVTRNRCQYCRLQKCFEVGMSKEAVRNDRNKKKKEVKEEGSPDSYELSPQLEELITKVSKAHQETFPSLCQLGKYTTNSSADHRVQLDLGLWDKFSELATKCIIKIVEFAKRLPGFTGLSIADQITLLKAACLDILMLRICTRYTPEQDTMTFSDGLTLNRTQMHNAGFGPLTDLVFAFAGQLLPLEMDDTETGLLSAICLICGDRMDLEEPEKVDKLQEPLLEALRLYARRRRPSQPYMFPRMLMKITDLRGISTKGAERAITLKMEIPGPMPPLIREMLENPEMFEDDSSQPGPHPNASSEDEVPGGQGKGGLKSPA

[7] = target: T3, Retinoic acid receptor RXR-alpha (Homo sapiens); test: Antagonism of retinoid X receptor alpha activity induced by retinoic acid […] at 10e-5 M; assay type: functional; procedure, shortened: as §2
[8] = target: T3, Retinoic acid receptor RXR-alpha (Homo sapiens); test: Antagonism of retinoid X receptor alpha activity induced by retinoic acid […] at 10e-6 M; assay type: functional; procedure, shortened: as §2
[9] = target: T5, Retinoic acid receptor alpha (Homo sapiens) (UniProt P10276); test: Antagonism of retinoic acid receptor alpha activity induced by retinoic acid at 10e-7 M; assay type: functional; procedure, shortened: as §1
T5 sequence (whole entry): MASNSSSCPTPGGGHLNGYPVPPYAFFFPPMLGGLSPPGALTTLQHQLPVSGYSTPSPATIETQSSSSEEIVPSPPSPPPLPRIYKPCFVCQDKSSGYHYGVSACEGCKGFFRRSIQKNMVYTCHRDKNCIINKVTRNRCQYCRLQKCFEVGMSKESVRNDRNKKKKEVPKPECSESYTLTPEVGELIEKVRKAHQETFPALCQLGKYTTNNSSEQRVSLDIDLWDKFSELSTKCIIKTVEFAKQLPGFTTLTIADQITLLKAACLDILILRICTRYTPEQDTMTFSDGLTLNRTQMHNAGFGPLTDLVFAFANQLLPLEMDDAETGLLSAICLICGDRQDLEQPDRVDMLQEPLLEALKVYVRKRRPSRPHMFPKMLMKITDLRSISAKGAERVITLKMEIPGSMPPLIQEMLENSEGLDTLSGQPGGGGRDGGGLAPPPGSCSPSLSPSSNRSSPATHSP

[10] = target: T5, Retinoic acid receptor alpha (Homo sapiens); test: Antagonism of retinoic acid receptor alpha activity induced by retinoic acid at 10e-5 M; assay type: functional; procedure, shortened: as §1
[11] = target: T4, Retinoic acid receptor gamma (Homo sapiens); test: Antagonism of retinoic acid receptor gamma activity induced by retinoic acid at 10e-6 M; assay type: functional; procedure, shortened: as §1
[12] = target: T5, Retinoic acid receptor alpha (Homo sapiens); test: Antagonism of retinoic acid receptor alpha activity induced by retinoic acid at 10e-6 M; assay type: functional; procedure, shortened: as §1
[13] = target: T4, Retinoic acid receptor gamma (Homo sapiens); test: Antagonism of retinoic acid receptor gamma activity induced by retinoic acid at 10e-7 M; assay type: functional; procedure, shortened: as §1

SMILES: CCCCOc1cc2c(cc1C(=C1CC1)c1ccc(C(=O)O)cn1)C(C)(C)CCC2(C)C
- pIC50 [1]: 8.00

SMILES: CCCCc1cc2c(cc1C(=C1CC1)c1ccc(C(=O)O)cc1)C(C)(C)CCC2(C)C
- Relative activation [2]: 98%
- pIC50 [1]: 6.30
- Relative activation [3]: 65%
- Relative activation [4]: 115%
- Relative activation [5]: 88%
- Relative activation [6]: 91%
- Relative activation [7]: 48%
- Relative activation [8]: 88%
- Relative activation [9]: 82%
- Relative activation [10]: 22%
- Relative activation [11]: 99%
- Relative activation [12]: 45%
- Relative activation [13]: 95%

SMILES: C=C(c1ccc(C(=O)O)cc1)c1cc2c(cc1CCCC)C(C)(C)CCC2(C)C
- Relative activation [2]: 94%
- Relative activation [3]: 84%
- Relative activation [4]: 114%
- Relative activation [5]: 102%
- Relative activation [6]: 110%
- Relative activation [7]: 150%
- Relative activation [8]: 130%
- Relative activation [9]: 75%
- Relative activation [10]: 20%
- Relative activation [11]: 94%
- Relative activation [12]: 30%
- Relative activation [13]: 89%

SMILES: Cc1cc2c(cc1C(=C1CC1)c1ccc(C(=O)O)cc1)C(C)(C)CCC2(C)C
- pIC50 [1]: 7.68

Continued by rising pIC50 [1], values first:

- pIC50 [1]: 6.57
SMILES: CCCCOc1cc2c(cc1C(=C1CC1)c1ccc(C(=O)O)cc1)C(C)(C)CCC2(C)C

- pIC50 [1]: 6.92
SMILES: CCCOc1cc2c(cc1C(=C1CC1)c1ccc(C(=O)O)cc1)C(C)(C)CCC2(C)C

- pIC50 [1]: 8.22
SMILES: CCCOc1cc2c(cc1C(=C1CC1)c1ccc(C(=O)O)cn1)C(C)(C)CCC2(C)C
